This is a sample that favours compounds with a hit; in the whole collection about 0.6% have one here.
Keap1-Nrf2 PPI – disrupts human Keap1 binding to Nrf2 peptide. Keap1 Kelch-Nrf2 peptide fluorescence polarization, 1536-well. inhibition, % at 9.4 µM. 340,000 tested, 0.15% active; in the data active = inhibition above about 12%; inconclusive = no clear call, values can overlap the other calls; inactive = below about 7.3%;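 note: human Keap1 Kelch domain with fluorescein labeled Nrf2 9mer peptide probe; 0% = neutral control wells and 100% = peptide positive control; higher means more block of Keap1 binding to Nrf2 peptide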
Target sequence (Q14145 whole entry, looked up, the tested form may be a part): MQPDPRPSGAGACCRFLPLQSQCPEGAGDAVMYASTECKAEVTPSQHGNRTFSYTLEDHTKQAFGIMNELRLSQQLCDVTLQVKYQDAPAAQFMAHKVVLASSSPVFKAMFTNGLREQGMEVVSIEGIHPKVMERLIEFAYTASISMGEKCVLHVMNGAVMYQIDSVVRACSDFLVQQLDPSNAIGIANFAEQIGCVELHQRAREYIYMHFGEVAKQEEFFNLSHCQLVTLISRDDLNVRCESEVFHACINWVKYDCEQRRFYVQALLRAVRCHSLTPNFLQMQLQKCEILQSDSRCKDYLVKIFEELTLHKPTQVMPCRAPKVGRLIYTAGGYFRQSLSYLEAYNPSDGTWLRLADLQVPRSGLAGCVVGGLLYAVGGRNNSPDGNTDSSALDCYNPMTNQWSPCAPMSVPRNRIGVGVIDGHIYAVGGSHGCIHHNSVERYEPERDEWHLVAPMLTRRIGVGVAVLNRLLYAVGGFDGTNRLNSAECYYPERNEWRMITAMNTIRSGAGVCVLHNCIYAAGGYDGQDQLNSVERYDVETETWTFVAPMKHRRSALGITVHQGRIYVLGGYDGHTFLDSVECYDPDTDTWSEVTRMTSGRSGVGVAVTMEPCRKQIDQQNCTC
Tn6 DDE FP – disrupts Tn6 cyclic peptide binding to fibrin D-Dimer-E complex; P02675; Fibrin DD(E) TRITC-Tn6 fluorescence polarization displacement; inhibition, % at 8.3 µM; 370,000 tested, 0.21% active; AID 720509;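 active = inhibition above a per-campaign cutoff: mean of compounds within control limits plus 3 SD, cut at about 15% in these data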;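 note: 0% = median of all compound wells on the plate and 100% = blocking peptide control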
LANA DNA inh – KSHV C-LANA DNA binding inhibition. MBP-C-LANA/FAM-LBS DNA binding, fluorescence polarization. inhibition, % at 9 µM. 340,000 tested, 0.078% active. AID 504423;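 active = highest replicate inhibition at or above 60% at 9 µM, even if other replicates fall short; inactive = all replicates below 60% inhibition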;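 note: 0% = neutral control wells and 100% = 4 µM acridine orange control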
Rtt109 Vps75 – C. albicans Rtt109 histone acetyltransferase inhibition. purified Rtt109/Vps75, ThioGlo CoA-SH fluorescence, 4 h. inhibition, % at 34.9 µM. 330,000 tested, 0.16% active. AID 540336;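 active = inhibition of at least 50% in every replicate; inconclusive = best replicate reaches 50% inhibition but some replicates fall short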
DDE Tn7 FP inh – DD(E)-Tn7 binding inhibition, primary FP screen; P02675; FP displacement of FITC-Tn7 peptide from fibrin DD(E); 0% = median of compound wells per plate; inhibition, % at 8.3 µM; 370,000 tested, 0.13% active; AID 720508;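 active = inhibition above the mean of compounds falling within the control limits plus 3 SD of them, cut at about 14% in these data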;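 note: 0% = plate median of compound wells and 100% = 10 µM Aha-Tn7 peptide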
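Assay system: human fibrin DD(E). Input: DD(E) 2 µM final. Medium: Tris buffer with calcium and detergent, pH 7.8. Compound dosing: single point at 8.3 µM. Timing: 10 min plus 3 h, room temperature. Technique: fluorescence polarization of the labelled Tn7 tracer. Read-out: percent inhibition. Replicates: singlicate testing.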
* = called active by the depositor.

What do the screens show for `CCOc1ccc(-n2c(SCC(=O)Nc3cccc4ccccc34)nnc2-c2cccs2)cc1`?
Tn6 DDE FP: -3; DDE Tn7 FP inh: -1

How did O=C(Nc1nc(-c2nc3ccccc3s2)cs1)c1ccc(S(=O)(=O)N2CCOCC2)cc1 do in these assays?
Keap1-Nrf2 PPI: -7; Tn6 DDE FP: -2; LANA DNA inh: 0; Rtt109 Vps75: 62*; DDE Tn7 FP inh: 0

How did CC(C)CC(=O)NC(=S)Nc1ccc(S(=O)(=O)NC(C)(C)C)cc1 do in these assays?
Keap1-Nrf2 PPI: 2; Tn6 DDE FP: 1; LANA DNA inh: 0; Rtt109 Vps75: 55*; DDE Tn7 FP inh: 4

What do the screens show for `CC1CCN(S(=O)(=O)c2cc([N+](=O)[O-])ccc2Cl)CC1`?
Keap1-Nrf2 PPI: -1; Tn6 DDE FP: -6; LANA DNA inh: -1; DDE Tn7 FP inh: 4

How did NC(=O)c1ccc(NC(=O)C2COc3ccccc3O2)cc1 (stereo unspecified) do in these assays?
Keap1-Nrf2 PPI: 69*; Tn6 DDE FP: -7; Rtt109 Vps75: -4; DDE Tn7 FP inh: -3

Results for COc1ccc(CCNC(=O)CN2C(=O)NC3(CCCCC3C)C2=O)cc1 (stereo unspecified) ?
Keap1-Nrf2 PPI: -4; Tn6 DDE FP: 5; LANA DNA inh: -5; Rtt109 Vps75: 51*; DDE Tn7 FP inh: -4

Results for CC1CCC2(CCC(=O)N2C[C@@H](O)c2ccccc2)CC1 (stereo partly specified) ?
Tn6 DDE FP: 0; DDE Tn7 FP inh: -3

What do the screens show for `O=C(c1ccc(=O)oc1)N1CCCc2ccccc21`?
Keap1-Nrf2 PPI: -1; Tn6 DDE FP: 0; LANA DNA inh: 79*; Rtt109 Vps75: 0; DDE Tn7 FP inh: 6

Results for Cc1ccc(CNC(=O)c2ccc(S(=O)(=O)N3CCCCCC3)cc2)cc1 ?
Tn6 DDE FP: -6; DDE Tn7 FP inh: -1

How did O=C(Nc1ccc(Cl)c(Cl)c1)Oc1ccc(NC(=O)c2ccco2)cc1 do in these assays?
Keap1-Nrf2 PPI: 1; Tn6 DDE FP: -1; LANA DNA inh: 1; Rtt109 Vps75: 9; DDE Tn7 FP inh: 19*

What do the screens show for `COc1ccc(NC(=O)c2cccnc2)cc1`?
Keap1-Nrf2 PPI: 2; Tn6 DDE FP: 0; LANA DNA inh: 0; Rtt109 Vps75: 1; DDE Tn7 FP inh: -3

How did Cc1ccc(CN2CCCCC(NC(=O)c3ccc(Br)cc3)C2=O)cc1 (stereo unspecified) do in these assays?
Tn6 DDE FP: -13; DDE Tn7 FP inh: 6

Results for COc1ccc(Cl)cc1C(=O)OCC(=O)N(CC(C)C)c1c(N)n(Cc2ccccc2)c(=O)[nH]c1=O ?
Keap1-Nrf2 PPI: -3; Tn6 DDE FP: 3; LANA DNA inh: -1; Rtt109 Vps75: 6; DDE Tn7 FP inh: 11

Results for Cc1ccc(-c2ccc(CCC(=O)O)o2)cc1 ?
Keap1-Nrf2 PPI: -6; Tn6 DDE FP: 1; LANA DNA inh: -2; Rtt109 Vps75: 3; DDE Tn7 FP inh: -7

Results for COc1cccc(OC)c1C(=O)Nc1cccc(-c2ccc(N3CCOCC3)nn2)c1 ?
Keap1-Nrf2 PPI: -4; Tn6 DDE FP: 8; LANA DNA inh: 1; Rtt109 Vps75: 52*; DDE Tn7 FP inh: -4

Results for COC(=O)[C@]12C[C@H](CC(=O)NCc3ccc(OC)c(OC)c3)C(=O)N(Cc3ccccc3)C1=C[C@H](COCc1ccccc1)O[C@@H]2C ?
Tn6 DDE FP: 2; DDE Tn7 FP inh: 3

Results for O=C(C1=NN(c2ccccc2)C2C(=O)N(c3cccc(Cl)c3)C(=O)C12)c1ccccc1 (stereo unspecified) ?
Keap1-Nrf2 PPI: inconclusive; Tn6 DDE FP: -8; LANA DNA inh: 61*; Rtt109 Vps75: 1; DDE Tn7 FP inh: 8

What do the screens show for `Cc1nc2c(=O)[nH]c(=S)[nH]c2[nH]c1=O`?
Keap1-Nrf2 PPI: inconclusive; Tn6 DDE FP: 0; LANA DNA inh: 103*; Rtt109 Vps75: -3; DDE Tn7 FP inh: 2

How did COc1ccc(N2CCN(C(=O)CSc3nnc(-c4cccnc4)n3-c3ccc(F)cc3)CC2)cc1 do in these assays?
Keap1-Nrf2 PPI: -2; Tn6 DDE FP: 8; LANA DNA inh: -2; Rtt109 Vps75: 6; DDE Tn7 FP inh: 0

How did O=C(OCCN1CCN(C2CN(Cc3cn(Cc4ccccc4Cl)nn3)S(=O)(=O)C2)CC1)c1cccs1 (stereo unspecified) do in these assays?
Tn6 DDE FP: -4; DDE Tn7 FP inh: -5

How did Cc1ccc(NC(=O)c2ccc3c(c2)NC(=O)CS3)nc1 do in these assays?
Keap1-Nrf2 PPI: -2; Tn6 DDE FP: 4; LANA DNA inh: 1; Rtt109 Vps75: 1; DDE Tn7 FP inh: 5

What do the screens show for `Cc1ccc(NC(=O)OCc2cc(-c3ccccc3)on2)cc1`?
Keap1-Nrf2 PPI: 1; Tn6 DDE FP: -1; LANA DNA inh: 2; Rtt109 Vps75: 56*; DDE Tn7 FP inh: 1

What do the screens show for `CC(CCN1CCC(C(O)(c2ccccc2)c2ccccc2)CC1)Oc1cc(F)cc(F)c1` (stereo unspecified)?
Tn6 DDE FP: -6; DDE Tn7 FP inh: -3

Results for CCC[C@H]1[C@@H](OC(=O)NCc2ccc(OC)cc2)CC[C@@]23CCCN2C(=O)CCC[C@@H]13 ?
Tn6 DDE FP: 1; DDE Tn7 FP inh: -2

How did CCn1c(SCC(=O)Nc2ccc3c(c2)c2ccccc2n3CC)nnc1-c1ccco1 do in these assays?
Keap1-Nrf2 PPI: 1; Tn6 DDE FP: 3; LANA DNA inh: 3; Rtt109 Vps75: 66*; DDE Tn7 FP inh: -1

How did Cc1ccc(C(=O)NCC(=O)OCCOc2ccccc2Cl)cc1 do in these assays?
Keap1-Nrf2 PPI: 0; Tn6 DDE FP: -10; LANA DNA inh: 1; Rtt109 Vps75: 56*; DDE Tn7 FP inh: 1

Results for COC(=O)c1c(=O)n(O)c2ccc(OC)cc2[n+]1[O-] ?
Keap1-Nrf2 PPI: 24*; LANA DNA inh: 48; Rtt109 Vps75: 4

How did Cc1cc(C)n2c(SCCC(C)C)nnc2n1 do in these assays?
Keap1-Nrf2 PPI: -5; Tn6 DDE FP: 0; LANA DNA inh: -1; Rtt109 Vps75: -4; DDE Tn7 FP inh: 15*

What do the screens show for `CCn1c(SCC(=O)Nc2ccc(C(=O)OC)cc2)nnc1-c1cccc(Cl)c1`?
Tn6 DDE FP: 1; DDE Tn7 FP inh: 4

Results for O=C(Nc1ccc(OC(=O)c2ccco2)cc1)c1ccco1 ?
Keap1-Nrf2 PPI: 1; Tn6 DDE FP: -1; LANA DNA inh: 2; Rtt109 Vps75: 17; DDE Tn7 FP inh: 3

What do the screens show for `O=C(CN1CCOCC1)Nc1cccc(C(F)(F)F)c1`?
Keap1-Nrf2 PPI: -1; Tn6 DDE FP: -8; LANA DNA inh: -2; Rtt109 Vps75: 55*; DDE Tn7 FP inh: 3

What do the screens show for `CCOC(=O)CC[C@@H]1CC[C@]2(CCCN(S(=O)(=O)C3CCCCC3)C2)O1`?
Tn6 DDE FP: 0; DDE Tn7 FP inh: 3

Results for COc1ccc2nc(NC(=O)CN3C(=O)NC4(CCCCC4)C3=O)sc2c1 ?
Keap1-Nrf2 PPI: 2; Tn6 DDE FP: 7; LANA DNA inh: -2; Rtt109 Vps75: 52*; DDE Tn7 FP inh: 7

Assay outcomes deposited in PubChem BioAssay by several laboratories.
